Bioassay records (PubChem BioAssay)
CAL PDZ FP-1: CAL PDZ peptide-binding inhibitors, primary screen, biochemical, fluorescence polarization, Cer-tagged CAL PDZ, HTS; AID 504414, 2011; Golgi-associated PDZ and coiled-coil motif-containing protein (Homo sapiens), Q9HD26; purified CAL PDZ, TMR-peptide fluorescence polarization, 1 h; inhibition, % at 20 µM; 330,000 compounds, 0.02% hits;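 active = highest replicate inhibition of at least 40%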;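 note: plate controls were DMSO neutral control wells for no effect and unlabeled competitor peptide control wells for full effect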
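Material: tagged CAL PDZ protein CerCALP, purified; buffer or medium: sodium phosphate/NaCl buffer pH 7.4 with TCEP, IgG, Thesit; also added: fluorescent TMR peptide probe; schedule: 1 h incubation at room temperature before polarization reading; technique: fluorescence polarization from S- and P-plane intensities, G-factor corrected; control set: unlabelled peptide and DMSO controls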
LANA DNA inh: inhibitors of KSHV C-LANA binding to DNA, primary screen, biochemical, fluorescence polarization, FAM-LBS DNA, MBP-C-LANA, single point. Kaposi's sarcoma herpesvirus LANA C-terminal domain (residues 932-1162) DNA binding. inhibition, % at 9 µM. 340,000 compounds, 0.078% hits;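 active = highest replicate inhibition at or above 60% at 9 µM, even if other replicates fall short; inactive = all replicates below 60% inhibition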;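 note: 0% = neutral control wells and 100% = 4 µM acridine orange control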
CAL PDZ FP-2: untagged CAL PDZ binding inhibitors, primary screen, biochemical, fluorescence polarization, HTS; purified CAL PDZ, TMR-peptide fluorescence polarization, 1 h; inhibition, % at 24.9 µM; 300,000 compounds, 0.92% hits; AID 602252, 2012;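 active = mean inhibition of at least 30% with at least half of replicates also reaching 30%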;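 note: 0% = DMSO neutral control and 100% = excess unlabeled competitor peptide PRC23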
LANA-H2A inh: blockers of LANA interaction with H2A/H2B – biochemical, FP readout, HTS, primary screen. 320,000 compounds, 0.6% hits. Protein LANA1 (Human herpesvirus 8 type P (isolate GK18)), Q9QR71. AID 2629, 2010. inhibition, % (test concentration not listed). cell-free LANA-H2A/H2B peptide, fluorescence polarization; in the data active = inhibition mostly above about 10%, no sharp cut-off; inactive = mostly below about 6.7%
Keap1 Nrf2 FP: Keap1-Nrf2 protein-protein interaction inhibitors, primary screen, biochemical, fluorescence polarization, single point | Kelch-like ECH-associated protein 1 (Homo sapiens), Q14145 | Keap1 Kelch-Nrf2 peptide fluorescence polarization, 1536-well | inhibition, % at 9.4 µM | 340,000 compounds, 0.15% hits | AID 504523, 2011; in the data active = inhibition above about 12%;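 note: human Keap1 Kelch domain with fluorescein labeled Nrf2 9mer peptide probe; 0% = neutral control wells and 100% = peptide positive control; higher means more block of Keap1 binding to Nrf2 peptide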
Target sequence (Q14145 whole entry, looked up, the tested form may be a part): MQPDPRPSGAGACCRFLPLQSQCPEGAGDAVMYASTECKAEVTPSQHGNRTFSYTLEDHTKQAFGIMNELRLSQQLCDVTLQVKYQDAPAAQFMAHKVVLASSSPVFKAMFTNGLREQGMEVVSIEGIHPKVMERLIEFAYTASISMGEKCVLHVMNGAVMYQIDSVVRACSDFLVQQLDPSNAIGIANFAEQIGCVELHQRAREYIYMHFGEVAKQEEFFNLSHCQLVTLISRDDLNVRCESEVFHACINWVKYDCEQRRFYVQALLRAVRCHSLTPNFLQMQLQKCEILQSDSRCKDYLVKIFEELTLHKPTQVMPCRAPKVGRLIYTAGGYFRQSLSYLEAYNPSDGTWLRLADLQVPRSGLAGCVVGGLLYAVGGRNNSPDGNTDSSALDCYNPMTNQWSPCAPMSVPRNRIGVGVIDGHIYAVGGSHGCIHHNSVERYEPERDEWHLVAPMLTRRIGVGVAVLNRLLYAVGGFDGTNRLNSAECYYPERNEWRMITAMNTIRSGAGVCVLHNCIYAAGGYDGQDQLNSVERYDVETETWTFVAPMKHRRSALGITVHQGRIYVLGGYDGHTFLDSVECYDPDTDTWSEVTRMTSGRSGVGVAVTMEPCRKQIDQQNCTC
CaV13 FRET inh: Disruptors of the CACNA1D IQ motif to Ca2+-dependent inactivation inhibitor domain association, primary screening, Förster resonance energy transfer in intact living …; 340,000 compounds, 0.098% hits; HEK cells, CFP/YFP FRET ICDI-IQ, plate reader, 10 min; percent FRET-ratio fall versus neutral wells; inhibition, % at 12.3 µM;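 active = mean replicate inhibition of at least 30% and at least 1% of replicates passing that level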;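 note: 0% = median of the neutral control wells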
Active calls of the source: *. In the library only some 1.5% were active in any assay of this set; here they are far more common.

Screening COC(=O)[C@]12C[C@H](CC(=O)NCc3ccc(C)o3)C(=O)N(Cc3ccc4c(c3)OCO4)C1=C[C@H](COCc1ccccc1)O[C@@H]2C returned CaV13 FRET inh -7.6.
For CCCCN(C)CCNC(=O)CN1C(=O)CSc2ccc(S(=O)(=O)N3CCCC3)cc21 the results were CAL PDZ FP-1 -1.1, LANA DNA inh -1.0, CAL PDZ FP-2 -1.1, LANA-H2A inh 19.4*, Keap1 Nrf2 FP 2.0 and CaV13 FRET inh -2.1.
Screening O=C(O)CSc1cccc2cccnc12 returned CAL PDZ FP-1 -6.0, LANA DNA inh 1.7, CAL PDZ FP-2 4.8, LANA-H2A inh -0.1, Keap1 Nrf2 FP -7.1 and CaV13 FRET inh -2.1.
O=C(O)c1ccccc1Sc1ncnc2sc3c(c12)CCC3 was read as LANA DNA inh -7.2, CAL PDZ FP-2 64.8*, LANA-H2A inh 4.2, Keap1 Nrf2 FP -3.3 and CaV13 FRET inh -18.6.
Cc1c(NC(=O)c2cc(-c3cccs3)on2)c(=O)n(-c2ccccc2)n1C was read as CAL PDZ FP-1 -0.7, LANA DNA inh -1.1, LANA-H2A inh 174.6*, Keap1 Nrf2 FP -2.2 and CaV13 FRET inh -7.6.
CCCCn1nnnc1C(c1cc2ccccc2o1)N(CCN(C)C)Cc1ccccc1 (centres undefined) was read as CaV13 FRET inh -4.8.
Screening N#CC(=Cc1ccc(-c2ccccc2)cc1)C(=O)c1ccccc1 returned CaV13 FRET inh -4.2.
For COc1cccc(CNC(=O)[C@H]2CCCN2C(=O)[C@H]2CCCN2C(=O)c2ccc(C)c(C)c2)c1 the results were CaV13 FRET inh -4.2.
NS(=O)(=O)c1ccc(CNC(=S)NCc2ccc(F)cc2)cc1 was read as CAL PDZ FP-1 -1.0, LANA DNA inh 1.9, CAL PDZ FP-2 38.9*, LANA-H2A inh 0.9 and Keap1 Nrf2 FP 5.5.
CC1(C)[C@@H](O)CC[C@]2(C)[C@H]3C(=O)C=C4[C@@H]5C[C@@](C)(C(=O)O)CC[C@]5(C)CC[C@@]4(C)[C@]3(C)CC[C@@H]12 was read as CAL PDZ FP-1 -1.1, LANA DNA inh 2.9, CAL PDZ FP-2 -4.2, LANA-H2A inh 24.7, Keap1 Nrf2 FP 2.2 and CaV13 FRET inh -5.5.
`COC(=O)C1=C(C)N(C)C(=NCc2ccc3c(c2)OCO3)NC1c1ccc(F)cc1` (centres undefined) gave CaV13 FRET inh -3.0.
For COc1ccc(C2C=C(c3ccccc3)Nc3nc(CCCO)nn32)cc1 (centres undefined) the results were LANA-H2A inh -0.1 and CaV13 FRET inh -13.0.
`COCCSc1nnc(NC(=O)Cc2ccc(OC)cc2)s1` gave CAL PDZ FP-1 0.0, LANA DNA inh -0.3, CAL PDZ FP-2 48.5*, LANA-H2A inh 0.0, Keap1 Nrf2 FP -2.5 and CaV13 FRET inh -5.5.
For COc1cc(NC(=O)C2CCCN(S(=O)(=O)c3cccc4nsnc34)C2)cc(OC)c1 (centres undefined) the results were CAL PDZ FP-1 -0.8, LANA DNA inh 0.4, CAL PDZ FP-2 57.8*, LANA-H2A inh 0.2, Keap1 Nrf2 FP 3.3 and CaV13 FRET inh -4.4.
CCOC(=O)C1CCN(C(=O)COC(=O)c2cc([N+](=O)[O-])ccc2N2CCOCC2)CC1 was read as CAL PDZ FP-1 -0.6, LANA DNA inh 0.0, CAL PDZ FP-2 -3.2, LANA-H2A inh 3.1, Keap1 Nrf2 FP 0.8 and CaV13 FRET inh -6.0.
For CC(C)(C)NC(=O)C1CC1(c1ccccc1)c1ccccc1 (centres undefined) the results were LANA DNA inh 0.3, CAL PDZ FP-2 45.6*, LANA-H2A inh 1.5, Keap1 Nrf2 FP 0.9 and CaV13 FRET inh -19.6.
